T cell modulator: modulators of CD8 T cell-vesicle binding, primary screen, mouse 2C CD8+ T cells, flow cytometry | 2C CD8+ T cell-vesicle binding; hits give low values | response (vesicle binding), % at 7 µM | 0.068% of 330,000 active;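 active = response, share of CD8 T cells binding vesicles, and their 90th percentile fluorescence all below set limits, cut at about 80% in these data, passing the limit was not always enough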;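 note: values below 100% mean blocked vesicle binding to the CD8+ T cells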
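Read-out – percent CD8+ FL2 mean versus row control · System – murine 2C transgenic CD8+ T lymphocytes · Times – 1.5 h cell–vesicle binding at 37 °C, then 20 min icy labelling · Control set – naked vesicles low, QL9 vesicles with vehicle high · Detection – cytometric PE anti-B7-1 and Alexa647 anti-CD8 signals after 1% paraformaldehyde fixation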
N-glyco inh: increase of ERlucT glycosylation luciferase signal, primary screen, N-linked glycosylation inhibitor project, D54 ERlucT cells, luminescence, set 2; D54 ERlucT glycosylation luciferase reporter, 24 h; percent of 100 nM tunicamycin response; reporter increase, % at 12.5 µM; 0.23% of 360,000 active; AID 588692, 2011;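 active = mean luciferase reporter signal, scaled so untreated is 0 and the glycosylation-blocking control 100, at or above a set limit in every replicate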;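 note: luciferase carries N-glycosylation sites so blocking glycosylation raises the light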
ALR H2O2 inh: inhibitors of human ALR sulfhydryl oxidase, primary screen, biochemical, H2O2 detection, HRP-luminol luminescence, single point. purified ALR, DTT oxidation. 3.8% of 290,000 active. inhibition, % (test concentration not listed). FAD-linked sulfhydryl oxidase ALR (Homo sapiens), P55789;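 active = mean replicate inhibition above about 79%, with every replicate also reaching it, limit read from the data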
Target sequence (P55789 whole entry, looked up): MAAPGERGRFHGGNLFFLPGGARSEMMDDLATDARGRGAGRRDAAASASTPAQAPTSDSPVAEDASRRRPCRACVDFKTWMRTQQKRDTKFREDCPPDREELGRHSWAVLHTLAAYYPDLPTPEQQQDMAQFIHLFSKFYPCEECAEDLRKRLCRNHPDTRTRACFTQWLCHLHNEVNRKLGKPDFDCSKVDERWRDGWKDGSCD
A number is an active result; n = inactive; u = inconclusive; x = not tested or not shown. Shown is part of a subset that was picked to be rich in hits.

SMILES	T cell modulator	N-glyco inh	ALR H2O2 inh
CN(Cc1ccccc1)C(=O)c1csc([C@@H]2C[C@H](O)[C@@H](CO)O2)n1	x	n	x
CC1(C)CC(=O)C2=C(C1)Nc1ccccc1NC2c1ccc2c(c1)OCO2 (stereo not given)	n	n	99
CC(=O)c1cccc(NC(=O)CSc2nc3ccccc3c(=O)n2CCCN2CCOCC2)c1	n	n	n
COc1ccc(N2CCN(C(=O)CCC(=O)N3CC(C)Oc4ccccc43)CC2)cc1 (stereo not given)	n	n	78
O=C1CC(N2CCC(c3nc4ccccc4[nH]3)CC2)C(=O)N1Cc1ccccc1 (stereo not given)	n	n	n
COCc1ccc(C(=O)N2CCCC(Nc3ccc(C(C)C)cc3)C2)o1 (stereo not given)	n	n	93
CCCN1CCN(C(=O)C2CCN(S(=O)(=O)c3c(C)noc3/C=C/c3ccc(C)cc3)CC2)CC1	n	n	n
CCOC(=O)Cc1csc(SCC(=O)NC2CCCC2)n1	x	n	x
O=C(NCC(c1ccco1)N1CCc2ccccc21)c1ccccc1Cl (stereo not given)	n	n	98.4
CC(C)CNC(=O)c1ccccc1N(Cc1ccccc1)S(C)(=O)=O	n	n	n
Cn1cc(C(=O)N/N=C/C2=C(N3CCOCC3)C(=C/c3ccc([N+](=O)[O-])cc3)/CC2)ccc1=O	n	n	x
O=C(Nc1cccc([N+](=O)[O-])c1)c1[nH]ncc1Cl	n	n	96
O=C(O)c1ccccc1NC(=S)NC(=O)c1cccc2ccccc12	n	n	98
CCCOc1ccc(S(=O)(=O)N2C(=O)CC(=O)N(Cc3ccc(OCC)cc3)C2=O)cc1	n	x	x
CCCN(CC(=O)Nc1ccccc1C)C(=O)COC(=O)c1cnc(C)cn1	x	n	x
Cc1c(Br)cccc1NC(=O)C1(C)CCN1Cc1ccc(OC(C)C)cc1 (stereo not given)	x	n	x
COc1cccc(CNC(=O)CCCCCNC(=O)N2CCn3c2nc2ccccc23)c1	n	n	n
Cc1ccc(/C=N/Nc2nc(C)cc(C)n2)cc1	n	n	n
CC(=O)Oc1ccc(Cn2c(C)c(C(=O)NC3CC3)sc2=O)cc1	x	n	x
Cc1cccc(O)c1C	n	n	x
Cc1csc(NC(=O)CSc2nccn2C)n1	n	n	96
O=C(NCCC(F)(F)F)c1cccc2c(-c3ccc(F)c(F)c3)coc12	x	n	x
CCN(c1ccc(NS(=O)(=O)c2cc(Cl)ccc2Cl)cc1)C(C)C	n	n	u
CN(C)C(=O)c1ccc(NC(=O)c2cccc(S(=O)(=O)N3CCCc4ccccc43)c2)cc1	n	n	98
Cc1ccc(C)c(NC(=O)CSc2c(C)n[nH]c2C)c1	n	n	96
SMILES	T cell modulator	N-glyco inh	ALR H2O2 inh
Cc1c([N+](=O)[O-])cnc(Sc2ccccc2)c1[N+](=O)[O-]	n	n	99
Cc1ccc2nc(-c3ccco3)c(CC(C)(C)C)n2c1	x	n	x
CS(=O)(=O)c1ccc(N2CCN(c3ccccn3)CC2)c([N+](=O)[O-])c1	n	n	n
O=C(CSc1nnc2n1CCCCC2)Nc1ccc(N2CCOCC2)cc1	n	n	86
CCCSc1nnc(NC(=O)CSc2nc3[nH]c(=O)cc(O)c3s2)s1	n	n	n
O=S(=O)(Nc1ccncc1Cl)c1cccc(Cl)c1Cl	n	n	n
Cc1ccc(S(=O)(=O)NNC(=O)c2cccs2)c(C)c1	n	n	n
COc1ccc(-n2c(=S)[nH]c3c(oc4ccccc43)c2=O)cc1	n	n	93
O=S(=O)(Nc1nc(-c2sccc2Cl)cs1)c1cc(Cl)ccc1Cl	n	n	98
Cc1cc(C)nc(Nc2ccc(N3CCCC3)cc2)n1	n	n	n
NC(=O)c1ccsc1NC(=O)COC(=O)[C@@H]1CCCN1C(=O)c1cccs1	x	n	x
CCOC(=O)CSc1nc2sc3c(c2c(=O)n1C1CCCCC1)CCN(C)C3	n	n	100
CC(=O)NNC(=S)NC(=O)c1ccc(C)cc1	n	n	x
COc1cccc(/C=N/NC(=O)CSCC(=O)Nc2ccccc2)c1O	n	n	91
COc1ccc(Nc2nc(N)c3ccccc3n2)c(OC)c1	n	n	84.0
CCCCN(CCCC)CC(O)COc1ccccc1Br (stereo not given)	n	n	n
CC(NC(=O)c1ccc(S(=O)(=O)NCc2ccco2)cc1)c1ccc(F)cc1 (stereo not given)	n	n	n
N#C/C(=C\c1cccc(OCC(=O)O)c1)c1nc2ccccc2[nH]1	n	n	98
Cc1ccc(NC(=O)CCN2C(=O)C3CC=CCC3C2=O)cc1Cl (stereo not given)	n	n	x
Cc1ccc(CN(C(=O)c2cccs2)C2CCS(=O)(=O)C2)cc1 (stereo not given)	n	n	n
Cc1ccc(CNS(=O)(=O)c2c(C(=O)N3CCCCC3)c(C)n(C)c2C)cc1	n	n	n
CC(C)N=Cc1c(O)[nH]c2ccccc12	n	n	99
O=C(CN1CCN(c2ccccc2O)CC1)NC(c1ccccc1)c1ccccc1	n	n	n
CCc1nnc(NC(=O)CSc2nnc(Cc3ccccc3)o2)s1	n	n	n
COc1ccc(C2=CSC3=NNC4(CCCCC4)NN23)cc1	n	n	98.1
SMILES	T cell modulator	N-glyco inh	ALR H2O2 inh
COc1ccc(CNc2nc3ccccc3n2CCN2CCOCC2)cc1	n	n	94
CCN(CC)c1ccc2c(Cl)cc(=O)oc2c1	52	x	n
Cc1nc2ccc(S(=O)(=O)NC(C(=O)NCc3ccco3)C(C)C)cc2s1 (stereo not given)	n	n	n
Clc1ccc(N2CCN(c3ccnc(Cl)n3)CC2)cc1	n	n	n
COc1ccc(NC(=O)C(C)Sc2ccccc2)cc1 (stereo not given)	n	n	n
CC(=O)N1CCN(c2ccc(NC(=O)/C=C/c3ccccc3)cc2)CC1	n	n	n
CC1CCN(C(=O)c2[nH]cnc2C(=O)N[C@H](C)c2ccccc2)CC1	n	n	n
CCc1ccc(NC(=O)CCS(=O)(=O)c2cccc3nsnc23)cc1	n	n	n
CC(C)(C)OC(=O)N(CC1CCNCC1)C(=O)c1[nH]c(C(F)(F)F)nc1-c1ccccc1	x	n	x
CN(C)c1ccc(C(=O)OCC#CCSc2nnc(-c3cccc4ccccc34)o2)cc1	n	n	n
CC1=C(C)CC(C(=O)NCCCN2CCCC2=O)C(C(=O)O)C1 (stereo not given)	n	n	n
COc1cc2[nH]c(=S)n(CC3CCCO3)c(=O)c2cc1OC (stereo not given)	n	n	n
COc1ccccc1Nc1c2ccccc2nc2ccccc12	n	n	99.2
Cc1oc(-c2ccccc2Cl)nc1CS(=O)(=O)CC(=O)NCCc1ccccc1	n	n	n
COc1ccc([C@H]2C[C@H](O)[C@@H](n3cc(COC(=O)c4ccccc4)nn3)CN2CC2CCCCC2)cc1	x	n	x
